Results as given in ChEMBL document CHEMBL3421585, “Structure-Based Design of Potent and Selective Inhibitors of the Metabolic Kinase PFKFB3” (J Med Chem, 2015).
Values after ≈ are worked out from the molar mass of the structure shown.

What was measured:
[1] = Lipophilicity, log D of the compound at pH 7.4; details: buffer
[2] = target: T1, 6-phosphofructo-2-kinase/fructose-2,6-bisphosphatase 3 (Homo sapiens, UniProt Q16875); test: Inhibition of PFKFB3 in human A549 cells assessed as decrease in lactate secretion after 4 hrs; type: cell-based
Outline: (§1)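 A549 cells; fructose-1,6-bisphosphate or lactate production measured.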

[3] = target: 6-phosphofructo-2-kinase/fructose-2,6-bisphosphatase 2 (Homo sapiens, UniProt O60825); test: Inhibition of recombinant human PFKFB2 using fructose 6 phosphate as substrate assessed as ADP generation after 1 hr by ADP Glo assay
[4] = target: 6-phosphofructo-2-kinase/fructose-2,6-bisphosphatase 1 (Homo sapiens, UniProt P16118); test: Inhibition of recombinant human PFKFB1 using fructose 6 phosphate as substrate assessed as ADP generation after 1 hr by ADP Glo assay
[5] = target: T1, 6-phosphofructo-2-kinase/fructose-2,6-bisphosphatase 3; test: Inhibition of recombinant human PFKFB3 using fructose 6 phosphate as substrate assessed as ADP generation after 1 hr by ADP Glo assay
A549 = test: Cytotoxicity against human A549 cells assessed as cell viability after 4 hrs; type: cell-based; details: a549, 4 h
[6] = target: T1, 6-phosphofructo-2-kinase/fructose-2,6-bisphosphatase 3; test: Inhibition of PFKFB3 in human A549 cells assessed as reduction of fructose-1,6-bisphosphate formation after 4 hrs by MS/MS analysis; type: cell-based; outline: as §1
[7] = Fraction unbound in mouse plasma; type: ADME, cell-free
[8] = Volume of distribution at steady state in Wistar rat at 3.1 uM/kg, po and 2.5 uM/kg, iv; type: ADME, organism-based; details: in vivo, read-out: Vdss
Outline: (§2)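 Male Wistar Han rats, 10-12 weeks old (n=2), given 3.1 µMol/kg po and 2.5 µMol/kg iv in 5% DMSO / 95% Captisol (30% in water).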

[9] = Volume of distribution at steady state in CD1 mouse at 2.5 uM/kg, po and iv; type: ADME, organism-based; details: in vivo, read-out: Vdss
Outline: (§3)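 CD1 mice dosed po and iv at 2.5 µMol/kg.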

[10] = Oral bioavailability in CD1 mouse at 2.5 uM/kg; type: ADME, organism-based; details: in vivo; outline: as §3
[11] = Half life in CD1 mouse at 2.5 uM/kg, iv; type: ADME, organism-based; details: in vivo; outline: as §3
[12] = Fraction unbound in rat plasma; type: ADME, cell-free
[13] = Half life in Wistar rat at 2.5 uM/kg, iv; type: ADME, organism-based; details: in vivo; outline: as §2
[14] = Aqueous solubility of the compound at pH 7.4; type: physicochemical; details: buffer
[15] = Cmax in nude mouse at 124 umol/kg; type: ADME, organism-based; parameters: dose 124 umol/kg; details: in vivo
[16] = Half life in rat hepatocytes; type: ADME, cell-based, Hepatocyte
[17] = Apparent intrinsic permeability in human Caco2 cells at pH 6.5; type: ADME, cell-based; details: Caco-2, pH 6.5
[18] = Fraction unbound in human plasma; type: ADME, cell-free
[19] = Clearance in Wistar rat at 3.1 uM/kg, po and […] uM/kg, iv; type: ADME, organism-based; details: in vivo
[20] = Clearance in CD1 mouse at 2.5 uM/kg, po and iv; type: ADME, organism-based; details: in vivo; outline: as §3
[21] = Half life in human hepatocytes; type: ADME, cell-based, Hepatocyte
[22] = Efflux ratio of apparent intrinsic permeability in human Caco2 cells; type: ADME, cell-based; details: Caco-2
[23] = AUC in nude mouse at 124 umol/kg; type: ADME, organism-based; details: plasma
[24] = Half life in mouse hepatocytes; type: ADME, cell-based, Hepatocyte
Homo sapiens = species on record: Homo sapiens; test: Selectivity ratio of IC50 for recombinant human PFKFB2 to IC50 for recombinant human PFKFB3
Outline: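 Ratio of the PFKFB2 enzyme IC50 to the PFKFB3 enzyme IC50. Each IC50 is the mean of at least two independent measurements, reported in micromolar, with SEM ±0.2 log units.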

Chain of 6-phosphofructo-2-kinase/fructose-2,6-bisphosphatase 2 (O60825 whole entry): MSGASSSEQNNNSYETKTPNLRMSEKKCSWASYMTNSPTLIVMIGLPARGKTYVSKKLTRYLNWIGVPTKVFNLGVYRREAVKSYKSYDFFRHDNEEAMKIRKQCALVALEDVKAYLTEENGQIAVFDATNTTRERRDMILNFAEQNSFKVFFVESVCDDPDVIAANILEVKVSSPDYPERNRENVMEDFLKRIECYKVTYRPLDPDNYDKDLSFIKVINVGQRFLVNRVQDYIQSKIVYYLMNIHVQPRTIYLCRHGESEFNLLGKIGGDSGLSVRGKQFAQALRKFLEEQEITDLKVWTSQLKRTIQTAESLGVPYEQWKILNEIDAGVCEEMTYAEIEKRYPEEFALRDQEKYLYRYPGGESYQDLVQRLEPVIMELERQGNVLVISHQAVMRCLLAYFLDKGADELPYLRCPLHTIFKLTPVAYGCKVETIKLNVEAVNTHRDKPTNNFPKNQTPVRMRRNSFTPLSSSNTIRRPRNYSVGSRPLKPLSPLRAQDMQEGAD
T1 sequence (Q16875 whole entry): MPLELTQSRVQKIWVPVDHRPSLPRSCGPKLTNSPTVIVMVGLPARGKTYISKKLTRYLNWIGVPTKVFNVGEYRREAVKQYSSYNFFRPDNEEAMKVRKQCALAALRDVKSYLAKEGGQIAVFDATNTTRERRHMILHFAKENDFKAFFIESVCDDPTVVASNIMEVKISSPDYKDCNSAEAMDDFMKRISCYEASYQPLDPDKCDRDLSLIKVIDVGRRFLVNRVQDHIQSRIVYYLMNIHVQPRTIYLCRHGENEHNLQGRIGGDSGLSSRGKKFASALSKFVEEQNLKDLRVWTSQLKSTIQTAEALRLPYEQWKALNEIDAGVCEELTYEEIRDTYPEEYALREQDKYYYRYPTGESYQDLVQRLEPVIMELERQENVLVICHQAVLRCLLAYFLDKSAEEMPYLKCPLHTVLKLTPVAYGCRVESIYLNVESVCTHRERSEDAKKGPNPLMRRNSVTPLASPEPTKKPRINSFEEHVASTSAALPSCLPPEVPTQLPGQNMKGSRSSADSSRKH
Chain of 6-phosphofructo-2-kinase/fructose-2,6-bisphosphatase 1 (P16118 whole entry): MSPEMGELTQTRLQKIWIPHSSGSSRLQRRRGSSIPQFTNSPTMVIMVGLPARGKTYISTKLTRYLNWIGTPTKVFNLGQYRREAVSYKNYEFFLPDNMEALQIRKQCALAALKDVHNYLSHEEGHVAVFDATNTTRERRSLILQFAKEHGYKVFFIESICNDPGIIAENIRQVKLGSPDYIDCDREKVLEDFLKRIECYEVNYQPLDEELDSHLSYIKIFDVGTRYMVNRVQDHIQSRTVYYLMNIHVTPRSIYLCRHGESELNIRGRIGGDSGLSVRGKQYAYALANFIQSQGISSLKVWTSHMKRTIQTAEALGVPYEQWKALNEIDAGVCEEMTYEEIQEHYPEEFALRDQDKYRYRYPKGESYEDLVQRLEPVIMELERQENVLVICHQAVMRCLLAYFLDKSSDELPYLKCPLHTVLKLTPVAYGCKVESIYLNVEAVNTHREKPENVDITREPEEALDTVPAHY

| logD [1] | IC50 [2] [µM] | IC50 [3] [µM] | IC50 [4] [µM] | IC50 [5] [µM] | IC50 [6] [µM] | Structure (SMILES) | also measured |
| --- | --- | --- | --- | --- | --- | --- | --- |
| > 4.3 | 8.71 | 0.374 | 1.93 | 0.027 |  | N#Cc1cn(-c2ccccc2)c2ccc(Oc3ccc(NC(=O)[C@@H]4CCCN4)cc3)cc12 | Activity (A549): Toxic |
| 2.9 | 24.7 | > 100 | 0.321 | 37.7 | > 30 | CC(C)Cn1cc(C#N)c2cc(S(=O)(=O)c3ccc(NC(=O)[C@@H]4CCCN4)cc3)ccc21 |  |
| 2.8 | > 30 | 0.429 | 3.47 | 0.048 | 0.633 | N#Cc1cn(CC2CCOCC2)c2ccc(Oc3ccc(NC(=O)[C@@H]4CCCN4)cc3)cc12 |  |
| 1.4 | > 30 | 2.35 | 16.9 | 0.111 | 14 | CNC(=O)Cn1cc(C#N)c2cc(Oc3ccc(NC(=O)[C@@H]4CCCN4)cc3)ccc21 |  |
| 1.9 | 9.71 | 0.818 | 2.35 | 0.021 | 0.979 | Cn1cc(-c2cn(C)c3ccc(Oc4ccc(NC(=O)[C@@H]5CCCN5)cc4)cc23)cn1 | Activity (A549): Non-toxic |
| 2.1 | > 30 | > 100 | 53.8 | 0.256 | 7.48 | CN(C)CCn1cc(C#N)c2cc(Oc3ccc(NC(=O)[C@@H]4CCCN4)cc3)ccc21 |  |
| 2.7 | > 30 | 24.9 | 20.4 | 0.83 |  | CCn1cc(C#N)c2cc(Oc3ccc(NC(=O)CNC)cc3)ccc21 |  |
| 2 | > 30 | 9.18 | 25 | 0.514 | > 30 | CCn1c(N)c(C#N)c2cc(Oc3ccc(NC(=O)CN)cc3)ccc21 |  |
| 2.8 | > 30 | > 100 | > 100 | 70.9 |  | CCn1cc(C#N)c2cc(Oc3ccc(NC(=O)[C@H]4CCCN4)cc3)ccc21 |  |
| 2.5 | > 30 | 22.8 | 18.4 | 0.562 |  | CCn1cc(C#N)c2cc(Oc3ccc(NC(=O)CN)cc3)ccc21 |  |
| 0.5 | > 30 | 6.84 | 2.53 | 0.343 | > 30 | CN(C)C(=O)Cn1c(N)c(C#N)c2cc(Oc3ccc(NC(=O)CN)cc3)ccc21 |  |
| 1.9 | > 30 | 76.5 | 72.3 | 23.1 |  | CCn1cc(C#N)c2cc(Oc3ccc(N(C)C(=O)[C@@H]4CCCN4)cc3)ccc21 |  |
| 2.8 | > 30 | 0.159 | 1.13 | 0.011 | 0.281 | Cc1noc(C)c1Cn1cc(C#N)c2cc(Oc3ccc(NC(=O)[C@@H]4CCCN4)cc3)ccc21 |  |
| 2.7 | > 30 | 6.15 | 36.6 | 1.57 |  | CC(C)Cn1cc(C#N)c2cc(Nc3ccc(NC(=O)[C@@H]4CCCN4)cc3)ccc21 |  |
| 3.8 | 13.7 | 0.141 | 5 | 0.075 | > 30 | CC(C)Cn1cc(C#N)c2cc(N(C)c3ccc(NC(=O)[C@@H]4CCCN4)cc3)ccc21 | Activity (A549): Toxic |
| > 4.3 | 14 | 0.19 | 1.66 | 0.111 |  | CC(C)Cn1cc(C#N)c2cc(Sc3ccc(NC(=O)[C@@H]4CCCN4)cc3)ccc21 | Activity (A549): Toxic |
| 2.8 |  | > 100 | 24 | > 100 |  | CC(=O)Nc1ccc(Oc2ccc3[nH]c(N)c(C#N)c3c2)cc1 |  |
| 3.5 | 5.77 | 0.384 | 2.06 | 0.023 | 0.343 | CC(C)Cn1cc(C#N)c2cc(Oc3ccc(NC(=O)[C@@H]4CCCN4)cc3)ccc21 | fraction unbound [7]: 0.0164; Vd [8]: 0.4 L/kg; Vd at […] [9]: 3.3 L/kg; bioavailability at […] [10]: 42%; half-life at […] [11]: 84 min; fraction unbound [12]: < 0.0003; half-life at […] [13]: 204 min; solubility [14]: 48 µM (≈ 19.3 µg/mL); Cmax [15]: 35 µM; half-life [16]: 21 min; Papp [17]: 13.4 ×10⁻⁶ cm/s; fraction unbound [18]: 0.0033; clearance [19]: 2 mL/min/kg; clearance at […] [20]: 38 mL/min/kg; half-life [21]: 28 min; efflux ratio [22]: 4.6; AUC [23]: 259 µM·h; Activity (A549): Toxic; half-life [24]: 21 min; Ratio IC50 (Homo sapiens): 17 |
| 2.9 | 12.6 | 1.48 | 2.66 | 0.104 | > 30 | N#Cc1c(N)n(Cc2ccccc2)c2ccc(Oc3ccc(NC(=O)CN)cc3)cc12 | Activity (A549): Toxic |

| logD [1] | IC50 [2] [µM] | IC50 [3] [µM] | IC50 [4] [µM] | IC50 [5] [µM] | IC50 [6] [µM] | Structure (SMILES) | also measured |
| --- | --- | --- | --- | --- | --- | --- | --- |
| 3.9 | 6.95 | 0.188 | 1.83 | 0.02 |  | N#Cc1cn(Cc2ccccc2)c2ccc(Oc3ccc(NC(=O)[C@@H]4CCCN4)cc3)cc12 | Activity (A549): Toxic |
|  | 19.6 |  | 3.74 | 0.086 |  | CCn1cc(C#N)c2cc(Oc3ccc(NC(=O)[C@@H]4CCN4)cc3)ccc21 |  |
| 1.9 | > 30 | 21.1 | 38.2 | 0.815 |  | Cn1c(N)c(C#N)c2cc(Oc3ccc(NC(=O)CN)cc3)ccc21 |  |
|  | > 30 | 76.1 | 62.9 | 9.83 |  | CCn1cc(C#N)c2cc(Oc3ccc(NC(=O)CN(C)C)cc3)ccc21 |  |
| 1.9 | > 30 | 26.9 | 51.1 | 0.575 | > 30 | N#Cc1c(N)[nH]c2ccc(Oc3ccc(NC(=O)[C@@H](N)CO)cc3)cc12 |  |
| 2.7 | > 30 | 22 | 86.3 | 2.2 |  | CCn1cc(C#N)c2cc(Oc3ccc(NC(=O)[C@@H]4CCCCN4)cc3)ccc21 |  |
| 2.3 | > 30 | 3.57 | 27.4 | 0.114 | > 30 | Cn1cc(-c2c[nH]c3ccc(Oc4ccc(NC(=O)[C@@H]5CCCN5)cc4)cc23)cn1 |  |
| 1.6 |  | > 100 | 61.5 | > 100 |  | N#Cc1c(N)[nH]c2ccc(Oc3ccc(NC(=O)[C@H](N)CO)cc3)cc12 |  |
|  |  |  |  | > 100 |  | O=C(/C=C/c1cccnc1)c1ccncc1 |  |
| 3.2 | 16.4 | 2.52 | 3.18 | 0.177 | > 30 | CC(C)Cn1c(N)c(C#N)c2cc(Oc3ccc(NC(=O)CN)cc3)ccc21 | Activity (A549): Toxic |
| 2.9 | 12 | 1.82 | 22.1 | 0.112 | 3.05 | CCn1cc(C#N)c2cc(Oc3ccc(NC(=O)[C@@H]4CCCN4)cc3)ccc21 | Activity (A549): Non-toxic |
| 2.1 |  | 63.2 | 37.6 | 2.01 |  | N#Cc1c[nH]c2ccc(Oc3ccc(NC(=O)CN)cc3)cc12 |  |
| 3.9 | > 30 | 1.45 | 5.92 | 0.199 | > 30 | CC(C)Cn1cc(C#N)c2cc(Cc3ccc(NC(=O)[C@@H]4CCCN4)cc3)ccc21 |  |
|  | > 30 | 23.7 | > 100 | 0.531 |  | CCn1cc(C#N)c2cc(Oc3ccc(NC(=O)[C@@H]4CCC(=O)N4)cc3)ccc21 |  |
| 3.6 | 15.4 | 0.015 | 0.294 | 0.004 | 0.297 | CC(C)Cn1nc(C#N)c2cc(Oc3ccc(NC(=O)[C@@H]4CCCN4)cc3)ccc21 | Activity (A549): Toxic; Ratio IC50 (Homo sapiens): 4 |
|  |  | 0.025 | 0.191 | 0.003 | 0.067 | Cc1noc(C)c1Cn1nc(C#N)c2cc(Oc3ccc(NC(=O)[C@@H]4CCCN4)cc3)ccc21 |  |
| 3 | 2.18 | 0.108 | 0.701 | 0.008 | 0.14 | CN1Cc2cc(-n3cc(C#N)c4cc(Oc5ccc(NC(=O)[C@@H]6CCCN6)cc5)ccc43)ccc2C1=O | Activity (A549): Non-toxic |
| 1.6 |  | 53.8 | > 100 | 2.32 |  | N#Cc1c(N)[nH]c2ccc(Oc3ccc(NC(=O)CN)cc3)cc12 |  |
